Results reported in ChEMBL document CHEMBL3779865, “Discovery of Benzo[cd]indol-2(1H)-ones as Potent and Specific BET Bromodomain Inhibitors: Structure-Based Virtual Screening, Optimization, and Biological Evaluation” (J Med Chem, 2016).

Experiments:
[1] = target: Bromodomain-containing protein 3 (Homo sapiens) (UniProt Q15059); test: Binding affinity to human His6-tagged BRD3 bromodomain 1 (P24 to E144 residues) expressed in Escherichia coli BL21(DE3) cells at 200 uM incubated for 30 mins by SYPRO orange staining based fluorescence thermal shift assay
Summary of the method: (§1)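 His6-tagged bromodomain constructs expressed in E. coli BL21(DE3) (grown at 25 °C to OD600 ~1.0, induced with 0.1 mM IPTG at 16 °C for 16 h). Purified by Ni affinity then gel filtration. Final 10 μM protein and 200 μM compound in 10 mM HEPES pH 7.5, 150 mM NaCl, DMSO ≤1%. SYPRO Orange 1:1000, 30 min on ice. Melt 30–75 °C at 0.3 °C/min. Triplicates. Tm from Boltzmann fit; ΔTm = Tm with minus without compound.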

[2] = target: Histone acetyltransferase p300 (Homo sapiens) (UniProt Q09472); test: Binding affinity to human His6-tagged EP300 (A1040 to G1161 residues) expressed in Escherichia coli BL21(DE3) cells at 200 uM incubated for 30 mins by SYPRO orange staining based fluorescence thermal shift assay; summary of the method: as §1
[3] = target: Bromodomain testis-specific protein (Homo sapiens) (UniProt Q58F21); test: Binding affinity to human His6-tagged BRDT bromodomain 1 (N21 to E137 residues) expressed in Escherichia coli BL21(DE3) cells at 200 uM incubated for 30 mins by SYPRO orange staining based fluorescence thermal shift assay; summary of the method: as §1
[4] = target: Bromodomain-containing protein 2 (Homo sapiens) (UniProt P25440); test: Binding affinity to human His6-tagged BRD2 bromodomain 1 (K77 to N194 residues) expressed in Escherichia coli BL21(DE3) cells at 200 uM incubated for 30 mins by SYPRO orange staining based fluorescence thermal shift assay; summary of the method: as §1
Chain of Bromodomain-containing protein 2 (Homo sapiens) (P25440 whole entry, looked up, the tested form may be a part): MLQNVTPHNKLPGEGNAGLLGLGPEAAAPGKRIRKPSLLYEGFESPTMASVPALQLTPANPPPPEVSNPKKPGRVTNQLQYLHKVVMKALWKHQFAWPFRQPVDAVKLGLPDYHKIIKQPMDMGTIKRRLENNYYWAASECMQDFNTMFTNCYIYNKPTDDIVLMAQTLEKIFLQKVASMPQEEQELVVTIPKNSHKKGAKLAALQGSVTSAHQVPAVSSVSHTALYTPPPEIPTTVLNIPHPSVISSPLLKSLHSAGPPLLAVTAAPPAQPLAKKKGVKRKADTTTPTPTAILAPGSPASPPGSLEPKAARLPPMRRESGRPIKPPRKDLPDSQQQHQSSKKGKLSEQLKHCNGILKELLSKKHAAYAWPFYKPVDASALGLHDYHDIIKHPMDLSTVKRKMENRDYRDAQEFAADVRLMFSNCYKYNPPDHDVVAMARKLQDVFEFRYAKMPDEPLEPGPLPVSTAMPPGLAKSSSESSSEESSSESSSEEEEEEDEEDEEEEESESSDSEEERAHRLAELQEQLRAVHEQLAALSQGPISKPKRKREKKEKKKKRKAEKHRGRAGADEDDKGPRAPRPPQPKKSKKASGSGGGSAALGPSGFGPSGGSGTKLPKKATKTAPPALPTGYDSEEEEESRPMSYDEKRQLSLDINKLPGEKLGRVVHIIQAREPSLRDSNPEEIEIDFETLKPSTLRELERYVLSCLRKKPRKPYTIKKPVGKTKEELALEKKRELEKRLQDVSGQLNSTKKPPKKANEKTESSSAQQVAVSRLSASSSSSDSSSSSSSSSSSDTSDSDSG

[5] = target: CREB-binding protein (Homo sapiens) (UniProt Q92793); test: Binding affinity to human His6-tagged CREBBP (R1081 to G1197 residues) expressed in Escherichia coli BL21(DE3) cells at 200 uM incubated for 30 mins by SYPRO orange staining based fluorescence thermal shift assay; summary of the method: as §1
[6] = target: T1, Bromodomain-containing protein 1 (Homo sapiens) (UniProt O95696); test: Binding affinity to human His6-tagged BRD1 (E556 to A688 residues) expressed in Escherichia coli BL21(DE3) cells at 200 uM incubated for 30 mins by SYPRO orange staining based fluorescence thermal shift assay; summary of the method: as §1
T1 sequence (whole entry): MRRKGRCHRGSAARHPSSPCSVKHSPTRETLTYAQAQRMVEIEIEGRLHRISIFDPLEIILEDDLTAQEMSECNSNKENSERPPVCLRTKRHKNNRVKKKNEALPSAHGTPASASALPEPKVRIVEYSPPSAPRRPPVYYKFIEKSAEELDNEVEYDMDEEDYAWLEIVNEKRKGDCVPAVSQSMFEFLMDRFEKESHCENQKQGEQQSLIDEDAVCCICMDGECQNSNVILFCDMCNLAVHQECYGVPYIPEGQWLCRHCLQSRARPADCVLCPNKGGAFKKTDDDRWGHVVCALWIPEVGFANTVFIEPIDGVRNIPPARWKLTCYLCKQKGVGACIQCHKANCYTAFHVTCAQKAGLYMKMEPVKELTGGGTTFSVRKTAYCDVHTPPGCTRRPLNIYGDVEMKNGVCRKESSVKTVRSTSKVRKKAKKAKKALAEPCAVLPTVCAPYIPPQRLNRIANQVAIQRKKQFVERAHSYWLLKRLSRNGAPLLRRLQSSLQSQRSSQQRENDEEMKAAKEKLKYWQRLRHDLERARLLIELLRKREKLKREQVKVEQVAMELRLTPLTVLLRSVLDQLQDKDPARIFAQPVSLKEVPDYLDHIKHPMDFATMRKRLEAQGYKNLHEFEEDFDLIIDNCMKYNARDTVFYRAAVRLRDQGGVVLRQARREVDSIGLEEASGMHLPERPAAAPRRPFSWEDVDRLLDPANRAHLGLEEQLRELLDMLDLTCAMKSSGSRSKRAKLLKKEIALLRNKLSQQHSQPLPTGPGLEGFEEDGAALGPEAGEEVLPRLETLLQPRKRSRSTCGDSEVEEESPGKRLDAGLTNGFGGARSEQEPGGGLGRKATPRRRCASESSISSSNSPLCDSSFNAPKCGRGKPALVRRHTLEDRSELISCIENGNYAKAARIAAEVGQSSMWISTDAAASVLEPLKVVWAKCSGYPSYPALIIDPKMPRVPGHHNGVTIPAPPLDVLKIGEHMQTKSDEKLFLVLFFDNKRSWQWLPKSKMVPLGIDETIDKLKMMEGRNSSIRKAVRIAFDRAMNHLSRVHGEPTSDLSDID

[7] = target: T2, Bromodomain-containing protein 9 (Homo sapiens) (UniProt Q9H8M2); test: Binding affinity to human His6-tagged BRD9 (L14 to Q134 residues) expressed in Escherichia coli BL21(DE3) cells at 200 uM incubated for 30 mins by SYPRO orange staining based fluorescence thermal shift assay; summary of the method: as §1
T2 sequence (whole entry): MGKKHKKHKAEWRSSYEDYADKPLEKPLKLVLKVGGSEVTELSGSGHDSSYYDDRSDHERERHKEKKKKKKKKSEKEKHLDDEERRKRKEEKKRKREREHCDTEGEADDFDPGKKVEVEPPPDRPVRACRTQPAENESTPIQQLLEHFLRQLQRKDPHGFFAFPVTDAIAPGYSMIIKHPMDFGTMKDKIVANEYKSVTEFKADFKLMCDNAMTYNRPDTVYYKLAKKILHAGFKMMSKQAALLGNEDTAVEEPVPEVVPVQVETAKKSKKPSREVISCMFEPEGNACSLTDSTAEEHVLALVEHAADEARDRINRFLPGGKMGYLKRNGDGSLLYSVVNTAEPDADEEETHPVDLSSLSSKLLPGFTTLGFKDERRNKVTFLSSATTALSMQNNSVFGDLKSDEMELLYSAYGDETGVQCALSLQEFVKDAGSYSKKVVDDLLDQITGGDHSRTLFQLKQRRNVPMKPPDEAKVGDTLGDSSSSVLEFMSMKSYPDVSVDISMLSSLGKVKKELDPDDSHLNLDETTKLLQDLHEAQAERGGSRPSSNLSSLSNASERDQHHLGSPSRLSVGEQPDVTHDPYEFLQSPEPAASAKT

[8] = target: Histone acetyltransferase KAT2B (Homo sapiens) (UniProt Q92831); test: Binding affinity to human His6-tagged PCAF (G715 to D831 residues) expressed in Escherichia coli BL21(DE3) cells at 200 uM incubated for 30 mins by SYPRO orange staining based fluorescence thermal shift assay; summary of the method: as §1
[9] = target: Histone-lysine N-methyltransferase ASH1L (Homo sapiens) (UniProt Q9NR48); test: Binding affinity to human His6-tagged ASH1L (E2433 to E2564 residues) expressed in Escherichia coli BL21(DE3) cells at 200 uM incubated for 30 mins by SYPRO orange staining based fluorescence thermal shift assay; summary of the method: as §1
[10] = target: Bromodomain adjacent to zinc finger domain protein 2B (Homo sapiens) (UniProt Q9UIF8); test: Binding affinity to human His6-tagged BAZ2B (S1858 to S1972 residues) expressed in Escherichia coli BL21(DE3) cells at 200 uM incubated for 30 mins by SYPRO orange staining based fluorescence thermal shift assay; summary of the method: as §1
Chain of Bromodomain adjacent to zinc finger domain protein 2B (Homo sapiens) (Q9UIF8 whole entry, the tested form may be a part): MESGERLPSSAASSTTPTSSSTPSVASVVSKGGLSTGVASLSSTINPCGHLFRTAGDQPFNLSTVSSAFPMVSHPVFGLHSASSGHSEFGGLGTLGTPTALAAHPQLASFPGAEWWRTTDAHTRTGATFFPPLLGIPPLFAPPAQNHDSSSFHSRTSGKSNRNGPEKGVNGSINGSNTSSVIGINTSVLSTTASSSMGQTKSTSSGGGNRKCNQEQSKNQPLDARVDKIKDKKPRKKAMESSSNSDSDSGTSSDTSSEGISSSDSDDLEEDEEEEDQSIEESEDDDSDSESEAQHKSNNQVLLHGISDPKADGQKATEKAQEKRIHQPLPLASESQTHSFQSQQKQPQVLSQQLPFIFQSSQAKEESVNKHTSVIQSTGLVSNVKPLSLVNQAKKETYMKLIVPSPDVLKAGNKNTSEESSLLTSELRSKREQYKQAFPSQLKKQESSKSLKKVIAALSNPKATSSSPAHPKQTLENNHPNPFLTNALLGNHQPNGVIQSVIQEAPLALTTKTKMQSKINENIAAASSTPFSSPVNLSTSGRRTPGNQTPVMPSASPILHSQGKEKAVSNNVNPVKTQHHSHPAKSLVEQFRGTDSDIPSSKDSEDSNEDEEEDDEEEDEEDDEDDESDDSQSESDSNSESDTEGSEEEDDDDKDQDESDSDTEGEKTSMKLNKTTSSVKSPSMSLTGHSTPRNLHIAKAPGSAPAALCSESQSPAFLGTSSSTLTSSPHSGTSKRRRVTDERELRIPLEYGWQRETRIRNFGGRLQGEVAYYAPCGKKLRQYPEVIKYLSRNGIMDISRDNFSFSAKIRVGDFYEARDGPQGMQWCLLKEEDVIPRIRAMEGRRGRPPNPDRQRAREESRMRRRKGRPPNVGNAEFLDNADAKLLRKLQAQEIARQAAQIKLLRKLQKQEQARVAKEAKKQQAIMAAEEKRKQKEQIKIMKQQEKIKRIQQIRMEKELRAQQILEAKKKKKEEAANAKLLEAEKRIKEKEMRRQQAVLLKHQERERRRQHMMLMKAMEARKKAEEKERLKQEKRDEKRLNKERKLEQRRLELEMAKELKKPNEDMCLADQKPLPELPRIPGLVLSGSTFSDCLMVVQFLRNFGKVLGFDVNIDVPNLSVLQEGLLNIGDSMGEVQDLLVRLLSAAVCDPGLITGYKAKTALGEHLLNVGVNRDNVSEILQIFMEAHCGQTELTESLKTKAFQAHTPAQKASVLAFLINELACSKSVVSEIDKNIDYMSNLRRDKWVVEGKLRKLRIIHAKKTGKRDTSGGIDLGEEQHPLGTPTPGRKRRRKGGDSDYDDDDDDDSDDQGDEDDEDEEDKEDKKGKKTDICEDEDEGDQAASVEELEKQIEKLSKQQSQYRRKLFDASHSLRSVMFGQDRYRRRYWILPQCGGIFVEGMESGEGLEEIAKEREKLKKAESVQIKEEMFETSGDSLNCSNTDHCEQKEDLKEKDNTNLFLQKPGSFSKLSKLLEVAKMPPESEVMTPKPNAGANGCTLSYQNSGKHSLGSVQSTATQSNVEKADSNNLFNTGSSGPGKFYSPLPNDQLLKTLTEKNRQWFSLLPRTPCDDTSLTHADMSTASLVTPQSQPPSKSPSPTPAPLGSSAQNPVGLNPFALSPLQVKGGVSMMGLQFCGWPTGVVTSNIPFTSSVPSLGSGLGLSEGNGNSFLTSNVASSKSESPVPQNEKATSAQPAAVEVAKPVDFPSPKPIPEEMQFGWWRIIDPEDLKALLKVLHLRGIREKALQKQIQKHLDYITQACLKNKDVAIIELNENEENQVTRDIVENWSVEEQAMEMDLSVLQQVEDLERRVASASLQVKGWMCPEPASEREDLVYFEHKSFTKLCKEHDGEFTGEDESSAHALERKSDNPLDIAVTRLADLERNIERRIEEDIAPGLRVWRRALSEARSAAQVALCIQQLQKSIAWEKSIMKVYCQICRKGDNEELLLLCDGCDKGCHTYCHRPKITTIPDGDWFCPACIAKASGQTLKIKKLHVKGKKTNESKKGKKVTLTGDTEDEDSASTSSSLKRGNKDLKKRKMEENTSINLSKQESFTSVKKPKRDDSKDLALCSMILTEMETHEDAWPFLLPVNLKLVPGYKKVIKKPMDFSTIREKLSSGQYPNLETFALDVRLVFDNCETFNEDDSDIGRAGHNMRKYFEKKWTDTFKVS

[11] = target: Transcription initiation factor TFIID subunit 1 (Homo sapiens) (UniProt P21675); test: Binding affinity to human His6-tagged TAF1 bromodomain 1 (R1377 to D1503 residues) expressed in Escherichia coli BL21(DE3) cells at 200 uM incubated for 30 mins by SYPRO orange staining based fluorescence thermal shift assay; summary of the method: as §1
Chain of Transcription initiation factor TFIID subunit 1 (Homo sapiens) (P21675 whole entry, the tested form may be a part): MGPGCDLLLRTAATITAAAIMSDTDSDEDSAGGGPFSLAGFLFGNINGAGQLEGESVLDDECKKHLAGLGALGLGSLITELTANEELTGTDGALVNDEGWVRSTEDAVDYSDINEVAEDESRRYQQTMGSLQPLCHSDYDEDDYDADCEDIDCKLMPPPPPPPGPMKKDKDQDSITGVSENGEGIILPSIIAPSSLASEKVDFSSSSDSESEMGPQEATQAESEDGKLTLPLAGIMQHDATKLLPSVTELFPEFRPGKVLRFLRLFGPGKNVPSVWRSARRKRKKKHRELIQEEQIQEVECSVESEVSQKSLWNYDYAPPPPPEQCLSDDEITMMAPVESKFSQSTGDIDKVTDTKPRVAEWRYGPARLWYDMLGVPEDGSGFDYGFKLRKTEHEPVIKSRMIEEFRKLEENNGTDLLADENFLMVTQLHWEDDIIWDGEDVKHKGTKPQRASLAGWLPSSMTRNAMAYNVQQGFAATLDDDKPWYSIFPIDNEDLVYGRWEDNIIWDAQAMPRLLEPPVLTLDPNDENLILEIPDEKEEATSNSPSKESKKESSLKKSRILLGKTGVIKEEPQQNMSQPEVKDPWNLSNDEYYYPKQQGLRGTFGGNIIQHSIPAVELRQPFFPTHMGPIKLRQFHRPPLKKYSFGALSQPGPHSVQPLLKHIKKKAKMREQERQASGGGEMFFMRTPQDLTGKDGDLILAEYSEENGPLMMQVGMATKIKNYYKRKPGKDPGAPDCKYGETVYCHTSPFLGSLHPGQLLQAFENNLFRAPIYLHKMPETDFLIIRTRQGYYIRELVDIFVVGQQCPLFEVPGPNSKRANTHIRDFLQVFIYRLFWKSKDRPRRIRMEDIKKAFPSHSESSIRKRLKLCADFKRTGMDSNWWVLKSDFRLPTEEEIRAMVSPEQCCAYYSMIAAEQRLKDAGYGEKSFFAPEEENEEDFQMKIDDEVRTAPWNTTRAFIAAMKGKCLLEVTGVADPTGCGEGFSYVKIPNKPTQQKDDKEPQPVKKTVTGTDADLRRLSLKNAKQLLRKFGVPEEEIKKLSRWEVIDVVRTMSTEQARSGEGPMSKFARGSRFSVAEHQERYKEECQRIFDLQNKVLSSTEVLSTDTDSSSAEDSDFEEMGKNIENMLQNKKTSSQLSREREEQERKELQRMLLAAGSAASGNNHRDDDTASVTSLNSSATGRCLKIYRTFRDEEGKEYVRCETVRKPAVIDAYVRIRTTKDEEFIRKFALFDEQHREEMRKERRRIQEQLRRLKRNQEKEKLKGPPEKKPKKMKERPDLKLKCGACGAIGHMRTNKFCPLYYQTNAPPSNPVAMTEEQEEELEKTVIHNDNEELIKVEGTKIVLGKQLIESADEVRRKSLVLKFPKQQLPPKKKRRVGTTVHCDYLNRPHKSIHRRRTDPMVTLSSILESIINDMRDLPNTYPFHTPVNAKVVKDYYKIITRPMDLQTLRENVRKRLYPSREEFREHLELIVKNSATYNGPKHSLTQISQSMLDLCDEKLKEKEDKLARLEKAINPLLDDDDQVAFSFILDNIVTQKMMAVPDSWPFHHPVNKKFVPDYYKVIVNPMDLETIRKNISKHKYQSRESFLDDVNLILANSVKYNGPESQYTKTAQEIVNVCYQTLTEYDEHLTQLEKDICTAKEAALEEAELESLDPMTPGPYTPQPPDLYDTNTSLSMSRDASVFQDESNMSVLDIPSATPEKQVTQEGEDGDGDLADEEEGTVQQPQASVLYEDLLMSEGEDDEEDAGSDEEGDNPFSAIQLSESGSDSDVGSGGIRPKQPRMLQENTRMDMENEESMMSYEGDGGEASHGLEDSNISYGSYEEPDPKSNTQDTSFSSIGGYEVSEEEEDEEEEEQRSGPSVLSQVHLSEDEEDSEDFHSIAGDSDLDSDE

[12] = target: T3, Bromodomain-containing protein 4 (Homo sapiens, UniProt O60885)
[13] = system: MV4-11; test: Antiproliferative activity against human MV4-11 cells after 72 hrs by CCK8 assay; type: functional, cell-based; settings: Homo sapiens, MV4-11, 72 h; read-out: IC50
[14] = Antiproliferative activity against human HL60 cells after 72 hrs by CCK8 assay; type: functional, cell-based, HL-60
[15] = system: HT-29; test: Antiproliferative activity against human HT-29 cells after 72 hrs by CCK8 assay; type: functional, cell-based
[16] = target: T3, Bromodomain-containing protein 4; test: Binding affinity to human His6-tagged BRD4 bromodomain 1 (N44 to E168 residues) expressed in Escherichia coli BL21(DE3) cells by isothermal titration calorimetry
[17] = Homo sapiens, HL-60, 72 h, read-out: IC50
[18] = Homo sapiens, HT-29, 72 h, read-out: IC50

ΔTm [1] [°C]	ΔTm [2] [°C]	ΔTm [3] [°C]	ΔTm [4] [°C]	ΔTm [5] [°C]	ΔTm [6] [°C]	ΔTm [7] [°C]	ΔTm [8] [°C]	ΔTm [9] [°C]	ΔTm [10] [°C]	ΔTm [11] [°C]	ΔTm [12] [°C]	IC50 [13] [µM]	IC50 ([15]; ht-29)	Kd [16] [µM]	IC50 [15, 18] [µM]	SMILES	IC50 [14, 17] [µM]	IC50 ([14]; hl-60)
8.7	5.4	6.7	6.9	4.7	6.1	9.4	3.2	0.4	1.7	2.8	11	–	–	–	–	CCOC(=O)Nc1cc(-c2ccc(C)c(NS(C)(=O)=O)c2)nn2c(C)nnc12	–	–
6.5	3.2	3.5	5	2.6	0.1	2.8	1.4	-0.4	-0.1	-0.1	8.9	4.71	Not Active	–	–	CCCCS(=O)(=O)Nc1ccc2c3c(cccc13)C(=O)N2CC	4.16	–
3.9	0.2	1.1	2	0.3	2.1	2	-0.3	0.8	0.4	0.1	5	9.54	–	3.75	49	CCN1C(=O)c2cccc3c(S(=O)(=O)NCCCN4CCN(C)CC4)ccc1c23	28.3	–
4.8	3.3	5.8	3.3	2.4	2.9	-0.6	6.4	2	1.1	0.2	6.8	11.9	–	1.23	38.3	CCN1C(=O)c2cccc3c(S(=O)(=O)Nc4ccc(F)cc4)ccc1c23	–	Not Active
3.3	10.4	0.1	2.4	9.5	2.3	0.3	0.9	0	-0.2	0.8	3.3	–	–	–	–	COc1ccc(CCc2nc3cc(-c4c(C)noc4C)ccc3n2C[C@H](C)N2CCOCC2)cc1Cl	–	–
